Results of several laboratories.
ABL1: Tyrosine-protein kinase ABL1 (ABL1, Homo sapiens, UniProt P00519)
ABL1 Q252H phosphorylated: Tyrosine-protein kinase ABL1, phosphorylated (ABL1, Homo sapiens, UniProt P00519, Q252H)
ABL1 T315I: Tyrosine-protein kinase ABL1 (ABL1, Homo sapiens, UniProt P00519, T315I)
ABL1 F317L phosphorylated: Tyrosine-protein kinase ABL1, phosphorylated (ABL1, Homo sapiens, UniProt P00519, F317L)
ABL1 E255K phosphorylated: Tyrosine-protein kinase ABL1, phosphorylated (ABL1, Homo sapiens, UniProt P00519, E255K)
ABL1 phosphorylated: Tyrosine-protein kinase ABL1, phosphorylated (ABL1, Homo sapiens, UniProt P00519)
ABL1 F317I phosphorylated: Tyrosine-protein kinase ABL1, phosphorylated (ABL1, Homo sapiens, UniProt P00519, F317I)
ABL1 F317L non-phosphorylated: Tyrosine-protein kinase ABL1, non-phosphorylated (ABL1, Homo sapiens, UniProt P00519, F317L)

| SMILES | target | read-out | mode | technique | concentration | quantity | value |
| --- | --- | --- | --- | --- | --- | --- | --- |
| COc1cc2c(N3CCN(C(=O)Nc4ccc(OC(C)C)cc4)CC3)ncnc2cc1OCCCN1CCCCC1 | ABL1 | cell-free assay | – | – | 0.5 µM | remaining signal | 104% |
| CCCOc1ccc(OC)c(F)c1C(=O)c1ccc(C(=O)N[C@@H]2CNC[C@H]2NC(=O)c2ccc3[nH]ncc3c2)cc1 | Tyrosine-protein kinase ABL1 (ABL1, Homo sapiens, UniProt P00519, M351T) | enzyme activity | inhibitor | – | 10 µM | remaining activity | 113% |
| Nc1cnc(N2CCc3cc(S(=O)(=O)Nc4c(F)cc(Cl)cc4F)cc(N4CCCC4=O)c32)nc1 | ABL1 Q252H phosphorylated | cell-free assay | – | competition with immobilised ligand | 1 µM | remaining binding | 98% |
| Cc1ccc(NC(=O)c2ccc(CN3CCN(C)CC3)cc2)cc1Nc1nc(-c2cccnc2)cs1 | ABL1 | cell-free assay | – | – | 0.5 µM | remaining signal | 49.8% |
| CNc1cccc2cc(C(=O)Nc3ccc(C(=O)O)cc3)c(=O)[nH]c12 | ABL1 T315I | enzyme activity | inhibitor | – | 10 µM | inhibition | 1.3% |
| O=C(Nc1c[nH]nc1C(=O)NC1CCNCC1)c1cc(F)cc(F)c1 | ABL1 F317L phosphorylated | binding | – | competition with immobilised ligand | 1 µM | remaining binding | 100% |
| O=C(O)[C@@H]1[C@@H](Cn2nnc3ccccc3c2=O)CC[C@H]1C(=O)c1ccc(OCCC2CCOCC2)cc1 | ABL1 E255K phosphorylated | binding | – | competition with immobilised ligand | 1 µM | remaining binding | 84% |
| O=C(c1ccc(Nc2ncc(Cl)c(-c3cc4ccccc4s3)n2)cc1)N1CCC(N2CCCC2)CC1 | Tyrosine-protein kinase ABL1, non-phosphorylated (ABL1, Homo sapiens, UniProt P00519, F317I) | binding | – | competition with immobilised ligand | 1 µM | remaining binding | 74% |
| Cc1ccc(NC(=O)c2ccc(C)c(C(F)(F)F)c2)cc1C#Cc1nn(C2CCC(O)CC2)c2ncnc(N)c12 (stereo not shown) | ABL1 | cell-free assay | – | – | 10 µM | remaining signal | -3% |
| COc1cc2ncnc(Nc3ccc(Oc4ccccc4)cc3C)c2cc1OC | ABL1 | enzyme activity | inhibitor | – | 1 µM | inhibition | 13% |
| COc1cc(-c2cc(-c3ccc(N4CCNCC4)cc3)cnc2N)cc(OC)c1OC | ABL1 T315I | enzyme activity | inhibitor | – | 0.1 µM | inhibition | 13% |
| O=C(NCCCN1CCOCC1)c1ccc(Nc2ncc(Cl)c(-c3ccc(Cl)s3)n2)cc1 | ABL1 Q252H phosphorylated | binding | – | competition with immobilised ligand | 1 µM | remaining binding | 29% |
| c1nc2c(Nc3ccc4c(c3)OCCO4)nc(Nc3ccc4c(c3)OCCO4)nc2[nH]1 | ABL1 phosphorylated | binding | – | competition with immobilised ligand | 10 µM | binding vs control | 1.2% |
| Cc1nc(Cc2cccc(C(F)(F)F)c2)sc1-c1ccc(C(N)=O)nc1 | ABL1 F317I phosphorylated | binding | – | – | 1 µM | remaining binding | 83% |
| COc1ccc(COc2ccc(Cc3cnc(N)nc3N)cc2OC)cc1 | ABL1 | cell-free assay | – | – | 0.5 µM | remaining signal | 102% |
| N[C@@H]1CCN(c2nccc(-c3cnn4ncccc34)n2)C1 | ABL1 phosphorylated | binding | – | – | 1 µM | remaining binding | 95% |
| COc1cnc(Nc2cccc(S(N)(=O)=O)c2)nc1N1CCN(c2ccccc2)C(=O)C1 | ABL1 F317I phosphorylated | binding | – | competition with immobilised ligand | 1 µM | remaining binding | 96% |

| SMILES | target | read-out | mode | technique | concentration | quantity | value |
| --- | --- | --- | --- | --- | --- | --- | --- |
| Nc1ncnc2occ(-c3ccc(NC(=O)Nc4cc(C(F)(F)F)ccc4F)cc3)c12 | Tyrosine-protein kinase ABL1, non-phosphorylated (ABL1, Homo sapiens, UniProt P00519, T315I) | cell-free assay | inhibitor | – | 20 µM | remaining signal | 0% |
| CN(c1ccnc(CNc2nc(Nc3ccc4c(c3)CC(=O)N4)ncc2C(F)(F)F)n1)S(C)(=O)=O | Tyrosine-protein kinase ABL1, phosphorylated (ABL1, Homo sapiens, UniProt P00519, M351T) | cell-free assay | – | competition with immobilised ligand | 1 µM | remaining binding | 62% |
| Cc1cnc(NC2CCOCC2)nc1-n1cnc(C(=O)NC(CN)c2cc(F)cc(Cl)c2)c1 (stereo not shown) | ABL1 T315I | enzyme activity | inhibitor | radiometric | 1 µM | remaining activity | 115% |
| CN(C)C(=O)Cn1cc(-c2nc(C3(c4ccc(-c5cnc(N)nc5)cc4)CC3)no2)cn1 | ABL1 F317L non-phosphorylated | cell-free assay | – | competition with immobilised ligand | 1 µM | remaining binding | 55% |
| Cc1ccc(C(=O)NCc2ccsc2)cc1C#Cc1cn(C(C)C)c2ncnc(N)c12 | ABL1 T315I | enzyme activity | inhibitor | – | 1 µM | activity vs control | 6% |
| COc1ncc2cc3ccccc3nc2c1C#N | ABL1 E255K phosphorylated | cell-free assay | – | competition with immobilised ligand | 5 µM | remaining binding | 100% |
| O=C(N1CCS(=O)(=O)CC1)N1C[C@H](c2ccc(OC(F)(F)F)cc2)C[C@H](c2nc(C3CC3)no2)C1 | Tyrosine-protein kinase ABL1, phosphorylated (ABL1, Homo sapiens, UniProt P00519, H396P) | cell-free assay | – | competition with immobilised ligand | 1 µM | remaining binding | 100% |
| C[C@@H](c1ccc(-n2cnc3c(N)ncnc32)cc1)N1CCc2nn(C)c(Cc3ccccc3)c2C1=O | ABL1 F317L non-phosphorylated | binding | – | competition with immobilised ligand | 0.1 µM | remaining binding | 16% |
| CO[C@@H](C)c1c(Nc2ccc([C@H](N(C)C(=O)C3CCS(=O)(=O)CC3)C(F)(F)F)cc2)cnc2cc(Cl)nn12 | ABL1 F317I phosphorylated | binding | – | – | 1 µM | remaining binding | 100% |
| Cc1cc(NC(=O)c2cccc3cc(-c4cccc5[nH]nc(N)c45)ccc23)ccc1F | Tyrosine-protein kinase ABL1 (ABL1, Homo sapiens, UniProt P00519, Y253F) | enzyme activity | inhibitor | – | 0.1 µM | activity vs control | 91% |
| CC(=O)N1CCC(c2ccc(C(=O)NC(=N)N)cc2C(F)(F)F)CC1 | ABL1 F317I phosphorylated | binding | – | – | 1 µM | remaining binding | 96% |
| CNC(=O)c1cc2c(Oc3ccc(NC(=O)C4(C(=O)Nc5ccc(F)cc5)CC4)cc3)ccnc2cc1OC | Tyrosine-protein kinase ABL1 (ABL1, Homo sapiens, UniProt P00519, H396P) | enzyme activity | inhibitor | radiometric | 1 µM | inhibition | 75% |
| O=C1NC(=O)c2cc(Nc3ccc(F)cc3)c(Nc3ccc(F)cc3)cc21 | ABL1 | cell-free assay | – | – | 0.5 µM | remaining signal | 95.7% |
| C=CC(=O)N1CCC(C(=O)NCC(=O)N2CCN(c3nc(-c4cnc(N)nc4C(F)F)nc(N4CCOCC4)n3)CC2)CC1 | ABL1 F317L phosphorylated | binding | – | competition with immobilised ligand | 1 µM | remaining binding | 100% |
| O=C(c1ccc(Nc2ncc(Cl)c(-c3ccc(Cl)s3)n2)cc1)N1CCC(N2CCCC2)CC1 | ABL1 Q252H phosphorylated | binding | – | competition with immobilised ligand | 1 µM | remaining binding | 4.2% |
| COc1cc2ncnc(Nc3ccc(Oc4ccccc4)c(C)c3C)c2cc1OC | Tyrosine-protein kinase ABL1 (ABL1, Homo sapiens, UniProt P00519, E255K) | enzyme activity | inhibitor | – | 1 µM | inhibition | 5% |
| O=C1Nc2ccc(Cl)cc2C1=Cc1cc(Cl)c(O)c(Cl)c1 | ABL1 | cell-free assay | – | – | 0.5 µM | remaining signal | 84% |
